Results from ChEMBL document CHEMBL4028857, “Anchimerically Activated ProTides as Inhibitors of Cap-Dependent Translation and Inducers of Chemosensitization in Mantle Cell Lymphoma” (J Med Chem, 2017).
The source made the active and inactive calls. The calls are words filed in the database; no cut-off is given here.

How the values were obtained:
[1] = Volume of distribution in Sprague-Dawley rat at 2.5 mg/kg, iv by LC-MS/MS analysis; type: ADME, organism-based; conditions: in vivo
Method in brief: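 Female Sprague-Dawley rats (n=3, 250-274 g) with catheters; compound in 0.5% aqueous CMC with 5% DMSO given as a single i.v. injection, 2.5 mg/kg. Blood drawn at 0–480 min into K2EDTA tubes. Plasma precipitated with acetonitrile containing internal standards, then LC-MS/MS in positive MRM mode. Parameters from non-compartmental analysis.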

[2] = target: Eukaryotic translation initiation factor 4E (Homo sapiens) (UniProt P06730); test: Inhibition of eIF4E in human GRANTA-519 cells assessed as down regulation of Bcl-2 protein expression at 50 to 200 uM after 48 hrs by Western blot method; type: cell-based
Method in brief: (§1)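 MCL lines treated 48 h with compound; protein quantified and Western blotted with eIF4E, eIF4G, actin, c-Myc and Bcl-2 antibodies.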

[3] = target: Adenosine 5'-monophosphoramidase HINT1 (Homo sapiens, UniProt P49773); test: Prodrug activation in human Z138 cells assessed as hint1-mediated 2-amino-7-(2-(4-chlorophenoxy)ethyl)-9-((2R,3R,4S,5R)-3,4-dihydroxy-5-(phosphonooxymethyl)tetrahydrofuran-2-yl)-6-oxo-6,9-dihydro-1H-purin-7-ium formation per 5 million cells at 150 uM after 12 hrs by LC-MS/MS analysis relative to 9-((2R,3R,4S,5R)-5-(((((2-(1H-Indol-3-yl)ethyl)amino)-(hydroxy)phosphoryl)oxy)methyl)-3,4-dihydroxytetrahydrofuran-2-yl)-2-amino-7-(2-(4-chlorophenoxy)ethyl)-6-oxo-6,9-dihydro-1H-purin-7-ium; type: cell-based
Method in brief: (§2)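 Mantle cell lymphoma cells (five million) grown in RPMI with 10% FBS, penicillin/streptomycin and L-glutamine at 37 °C, 5% CO2, then exposed to 150 µM compound for 12 h at 37 °C. Washed with ice-cold PBS, pellet extracted in MeOH/NH4OAc (60:40) with 80 fmol internal standards, three liquid-N2 freeze–thaw cycles, filtered, dried, redissolved in 20 mM HEPES pH 7.2. Analysed by LC-MS/MS against a standard curve.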

[4] = AUC (0 to 8 hrs) in Sprague-Dawley rat plasma at 2.5 mg/kg, iv by LC-MS/MS analysis; type: ADME, organism-based; design: time < 8 hr, dose 2.5 mg/kg, route intravenous
Method in brief: (§3)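 Female Sprague-Dawley rats (250-274 g, n=3, catheterized femoral/jugular veins) dosed once p.o. by gavage (25 mg/kg) then, after a 3-day washout, i.v. (2.5 mg/kg). Formulation: 10 mg/mL in 0.5% aqueous CMC with 5% DMSO. Serial blood draws to 480 min into K2EDTA; plasma protein-precipitated with acetonitrile plus internal standards; LC-MS/MS (positive MRM); non-compartmental PK; %F from dose-normalized AUC per rat.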

[5] = test system: Granta-519; test: (§4) Prodrug activation in human GRANTA-519 cells assessed as 9-((2R,3R,4S,5R)-5-(((((2-(1H-Indol-3-yl)ethyl)amino)-(hydroxy)phosphoryl)oxy)methyl)-3,4-dihydroxytetrahydrofuran-2-yl)-2-amino-7-(2-(4-chlorophenoxy)ethyl)-6-oxo-6,9-dihydro-1H-purin-7-ium formation per 5 million cells at 150 uM after 12 hrs by LC-MS/MS analysis; type: cell-based; conditions: granta-519, 12 h
Method in brief: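 Five million MCL cells in RPMI/10% FBS with penicillin, streptomycin and L-glutamine were exposed to compound (150 µM) for 12 h at 37 °C. Cells were washed in cold PBS, extracted in MeOH/NH4OAc (60:40) with 80 fmol internal standards, freeze-thawed three times, then filtered and dried. Residue was taken up in HEPES for LC-MS/MS, quantified against an internal-standard curve.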

[6] = test system: Granta-519; test: Antiproliferative activity against human GRANTA-519 cells preincubated for 48 hrs followed by thymidine addition measure after 16 hrs by Thymidine incorporation assay; type: functional, cell-based
Method in brief: (§5)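 MCL lines treated 48 h with compound re-added daily, alone or with co-drug (ibrutinib 25 µM where used), then thymidine added for a further 16 h; proliferation read as thymidine incorporation.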

[7] = Half life in HEPES buffer at 80 uM at pH 2 by RP-HPLC analysis; type: physicochemical
Method in brief: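 Compound at 80 µM in 20 mM HEPES (pH 7.2 or 2.0) incubated at 37 °C; aliquots analyzed by RP-HPLC at 0, 1, 4, 6, 12, 18 and 24 h to follow methylthioalkyl deprotection and derive half-life.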

[8] = target: Eukaryotic translation initiation factor 4E (Homo sapiens) (UniProt P06730); test: Inhibition of eIF4E in human GRANTA-519 cells assessed as down regulation of c-Myc protein expression after 48 hrs by Western blot method; type: cell-based; method in brief: as §1
[9] = test system: Rattus norvegicus; test: AUC (0 to 8 hrs) in Sprague-Dawley rat plasma assessed as 9-((2R,3R,4S,5R)-5-(((((2-(1H-Indol-3-yl)ethyl)amino)-(hydroxy)phosphoryl)oxy)methyl)-3,4-dihydroxytetrahydrofuran-2-yl)-2-amino-7-(2-(4-chlorophenoxy)ethyl)-6-oxo-6,9-dihydro-1H-purin-7-ium at 25 mg/kg, po by LC-MS/MS analysis; type: ADME, organism-based; design: time < 8 hr, dose 25 mg/kg, route oral; conditions: in vivo; method in brief: as §3
[10] = as §4, with “Mino” for “GRANTA-519”; type: cell-based; method in brief: as §2
[11] = target: Eukaryotic translation initiation factor 4E (Homo sapiens) (UniProt P06730); test: Inhibition of eIF4E in human Mino cells assessed as potentiation of doxorobucin induced antiproliferation at 100 uM preincubated for 48 hrs followed by thymidine addition measure after 16 hrs by Thymidine incorporation assay; type: cell-based; method in brief: as §5
[12] = test system: Granta-519; test: Antiproliferative activity against human GRANTA-519 cells after 48 hrs by Annexin V/propidium iodide based flow cytometric analysis; type: functional, cell-based; conditions: Granta-519, 48 h
Method in brief: (§6)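 MCL lines treated 48 h with compound re-added daily (alone or with co-drug; ibrutinib 25 µM), then survival assessed by Annexin V/PI flow cytometry.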

[13] = target: Eukaryotic translation initiation factor 4E-binding protein 1 (Homo sapiens) (UniProt Q13541); test: Inhibition of 4EBP1 phosphorylation at Thr 37/46 residues in human Mino cells at 100 uM after 48 hrs by Western blot analysis; type: cell-based; method in brief: as §1
[14] = target: Eukaryotic translation initiation factor 4E (Homo sapiens) (UniProt P06730); test: Inhibition of eIF4E in human Mino cells assessed as down regulation of c-Myc mRNA expression at 100 uM by RT-PCR based RNA Immunoprecipitation; type: cell-based
Method in brief: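 RNA-immunoprecipitation on Mino cells with a RNA-binding protein immunoprecipitation kit.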

[15] = Antiproliferative activity against human Mino cells at 200 uM preincubated for 48 hrs followed by thymidine addition measure after 16 hrs by Thymidine incorporation assay; type: functional; method in brief: as §5
[16] = target: Eukaryotic translation initiation factor 4E (Homo sapiens) (UniProt P06730); test: Inhibition of eIF4E in human Mino cells assessed as potentiation of ibrutinib induced antiproliferation at 100 uM preincubated for 48 hrs followed by thymidine addition measure after 16 hrs by Thymidine incorporation assay; type: cell-based; method in brief: as §5
[17] = target: Eukaryotic translation initiation factor 4E (Homo sapiens) (UniProt P06730); test: Inhibition of eIF4E in human Z138 cells assessed as disruption of interaction between protein and mRNA 5'-cap at 10 to 100 uM by m7GTP pull-down assay; type: cell-based
Method in brief: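 Eight to ten million treated MCL cells washed in cold PBS, lysed in cap binding buffer, and eIF4E binding captured on m7GTP-Sepharose beads (pull-down).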

[18] = Cytotoxicity against human Mino cells assessed as reduction in cell survival at 100 uM after 48 hrs in presence of dexamethasone by Annexin V/propidium iodide based flow cytometric analysis; method in brief: as §6
[19] = test system: Mino; test: (§7) Antiproliferative activity against human Mino cells preincubated for 48 hrs followed by thymidine addition measure after 16 hrs by Thymidine incorporation assay; type: functional, cell-based; method in brief: as §5
[20] = as §7; type: functional, cell-based; method in brief: as §5

Eukaryotic translation initiation factor 4E (Homo sapiens), sequence (P06730 whole entry): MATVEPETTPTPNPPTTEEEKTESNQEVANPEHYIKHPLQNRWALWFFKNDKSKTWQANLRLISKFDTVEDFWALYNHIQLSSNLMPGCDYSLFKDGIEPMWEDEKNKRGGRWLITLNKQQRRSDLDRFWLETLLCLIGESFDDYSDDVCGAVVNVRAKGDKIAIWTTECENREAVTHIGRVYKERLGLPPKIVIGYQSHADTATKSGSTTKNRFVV
Adenosine 5'-monophosphoramidase HINT1, sequence (P49773 whole entry): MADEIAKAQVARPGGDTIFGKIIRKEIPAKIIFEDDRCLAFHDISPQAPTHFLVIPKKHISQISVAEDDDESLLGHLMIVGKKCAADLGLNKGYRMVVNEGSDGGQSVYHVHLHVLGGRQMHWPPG
Eukaryotic translation initiation factor 4E-binding protein 1 (Homo sapiens), sequence (Q13541 whole entry): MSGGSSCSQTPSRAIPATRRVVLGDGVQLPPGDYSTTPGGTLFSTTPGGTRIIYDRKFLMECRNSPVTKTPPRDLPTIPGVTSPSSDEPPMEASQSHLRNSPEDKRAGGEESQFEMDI

Vd [1]: 205 L/kg
inhibition [2]: inactive
fold change (FC) [3]: 520
AUC(0-t) at 8 h [4]: 23.3 ng·h/mL
Drug metabolism [5]: 0.33 pmol
half-life at 80 µM [7]: 5 h
inhibition [8]: Dose-dependent effect
AUC [9]: 2.6 µg·min/mL
Drug metabolism [10]: 64.6 pmol
inhibition [11]: Active
inhibition [13]: inactive
inhibition [14]: inactive
inhibition [16]: Active
inhibition [17]: Active
Compound: CSCCOP(=O)(NCCc1c[nH]c2ccccc12)OC[C@H]1O[C@@H](n2c[n+](CCOc3ccc(Cl)cc3)c3c(=O)[nH]c(N)nc32)[C@H](O)[C@@H]1O (stereo partly specified)
Activity [6]: Dose-dependent effect
IC50 [6]: 50 µM
IC50 [12]: > 200 µM
Activity [15]: 100%
Activity [18]: Toxic
Activity [19]: Dose-dependent effect
IC50 [20]: 50 µM
